Source: the M2OR odorant receptor database
Changes are numbered by the printed parent chain.

Key:
Settings in all cases: stereoisomer not certain
OR2T11 (Homo sapiens) = molecular target: T1, OR2T11 (Homo sapiens) (UniProt Q8NH01)
T1 sequence (whole entry): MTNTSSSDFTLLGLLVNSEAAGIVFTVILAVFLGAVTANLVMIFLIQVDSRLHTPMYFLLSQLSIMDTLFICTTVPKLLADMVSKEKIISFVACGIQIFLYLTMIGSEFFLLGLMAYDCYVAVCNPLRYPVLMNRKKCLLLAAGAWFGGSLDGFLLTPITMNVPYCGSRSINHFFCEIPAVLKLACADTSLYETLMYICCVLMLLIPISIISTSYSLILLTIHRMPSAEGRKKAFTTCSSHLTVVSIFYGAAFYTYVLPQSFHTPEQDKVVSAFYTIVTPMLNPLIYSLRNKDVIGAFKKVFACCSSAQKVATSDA
Summary of the method: (§1)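 Values were gathered from published papers (main text and supplementary material), with extra details requested from the original authors when needed, and checked for typos and inconsistencies. Each receptor–molecule pair is called responsive (active) if the original authors judged the measured signal statistically different from baseline, and non-responsive (inactive) otherwise. Assay methods varied by source, often transient mammalian cell-line luciferase assays. Recorded details include cell line, G-protein, co-transfected protein and tags.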

OR2T12 (Homo sapiens) = molecular target: T2, OR2T12 (Homo sapiens) (UniProt Q8NG77)
T2 sequence (whole entry): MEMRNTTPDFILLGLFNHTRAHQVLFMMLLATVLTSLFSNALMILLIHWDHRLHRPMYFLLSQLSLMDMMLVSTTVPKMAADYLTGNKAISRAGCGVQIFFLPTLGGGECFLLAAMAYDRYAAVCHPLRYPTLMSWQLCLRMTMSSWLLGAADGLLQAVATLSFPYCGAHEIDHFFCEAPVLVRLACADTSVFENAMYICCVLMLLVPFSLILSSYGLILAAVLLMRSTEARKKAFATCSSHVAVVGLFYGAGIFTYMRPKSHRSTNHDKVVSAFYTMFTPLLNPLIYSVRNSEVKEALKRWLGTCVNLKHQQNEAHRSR
Summary of the method: as §1

OR2T2 (Homo sapiens) = molecular target: T3, OR2T2 (Homo sapiens) (UniProt Q6IF00)
T3 sequence (whole entry): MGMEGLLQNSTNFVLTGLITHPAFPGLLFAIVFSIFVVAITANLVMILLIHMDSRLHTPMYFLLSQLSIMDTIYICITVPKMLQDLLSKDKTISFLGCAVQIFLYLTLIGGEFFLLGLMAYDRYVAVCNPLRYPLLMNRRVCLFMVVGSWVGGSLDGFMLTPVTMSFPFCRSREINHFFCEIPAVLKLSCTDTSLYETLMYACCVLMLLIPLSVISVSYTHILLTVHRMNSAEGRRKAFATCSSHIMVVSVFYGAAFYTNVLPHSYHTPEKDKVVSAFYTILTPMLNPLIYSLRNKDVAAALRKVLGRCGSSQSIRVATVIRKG
Summary of the method: as §1

OR2T27 (Homo sapiens) = molecular target: T4, OR2T27 (Homo sapiens) (UniProt Q8NH04)
T4 sequence (whole entry): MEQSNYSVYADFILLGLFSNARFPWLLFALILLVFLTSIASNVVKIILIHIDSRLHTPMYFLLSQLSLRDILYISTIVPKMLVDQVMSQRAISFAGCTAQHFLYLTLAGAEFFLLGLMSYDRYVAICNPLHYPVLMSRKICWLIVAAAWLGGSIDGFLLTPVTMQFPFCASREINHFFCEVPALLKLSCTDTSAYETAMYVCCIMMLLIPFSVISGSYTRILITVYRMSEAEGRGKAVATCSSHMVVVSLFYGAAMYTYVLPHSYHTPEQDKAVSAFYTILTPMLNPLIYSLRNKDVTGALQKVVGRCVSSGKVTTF
Summary of the method: as §1

OR2T29 (Homo sapiens) = molecular target: T5, OR2T29 (Homo sapiens) (UniProt Q8NH02)
T5 sequence (whole entry): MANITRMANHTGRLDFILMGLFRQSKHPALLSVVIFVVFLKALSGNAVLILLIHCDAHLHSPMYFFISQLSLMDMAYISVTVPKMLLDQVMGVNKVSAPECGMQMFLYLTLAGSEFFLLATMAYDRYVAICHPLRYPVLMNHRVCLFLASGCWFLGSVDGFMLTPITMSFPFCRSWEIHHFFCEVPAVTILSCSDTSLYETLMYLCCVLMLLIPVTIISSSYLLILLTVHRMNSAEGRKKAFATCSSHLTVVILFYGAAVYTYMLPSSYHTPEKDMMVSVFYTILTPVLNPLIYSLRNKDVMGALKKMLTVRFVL
Summary of the method: as §1

OR2T3 (Homo sapiens) = molecular target: T6, OR2T3 (Homo sapiens) (UniProt Q8NH03)
T6 sequence (whole entry): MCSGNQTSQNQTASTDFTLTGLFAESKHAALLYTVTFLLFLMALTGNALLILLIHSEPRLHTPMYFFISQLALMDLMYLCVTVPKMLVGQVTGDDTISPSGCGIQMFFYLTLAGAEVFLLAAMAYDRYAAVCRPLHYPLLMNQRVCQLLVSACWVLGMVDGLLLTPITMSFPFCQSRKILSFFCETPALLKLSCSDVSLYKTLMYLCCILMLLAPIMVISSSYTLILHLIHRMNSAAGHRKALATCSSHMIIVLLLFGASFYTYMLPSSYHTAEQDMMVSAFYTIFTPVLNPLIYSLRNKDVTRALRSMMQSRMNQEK
Summary of the method: as §1

OR2T33 (Homo sapiens) = molecular target: T7, OR2T33 (Homo sapiens) (UniProt Q8NG76)
T7 sequence (whole entry): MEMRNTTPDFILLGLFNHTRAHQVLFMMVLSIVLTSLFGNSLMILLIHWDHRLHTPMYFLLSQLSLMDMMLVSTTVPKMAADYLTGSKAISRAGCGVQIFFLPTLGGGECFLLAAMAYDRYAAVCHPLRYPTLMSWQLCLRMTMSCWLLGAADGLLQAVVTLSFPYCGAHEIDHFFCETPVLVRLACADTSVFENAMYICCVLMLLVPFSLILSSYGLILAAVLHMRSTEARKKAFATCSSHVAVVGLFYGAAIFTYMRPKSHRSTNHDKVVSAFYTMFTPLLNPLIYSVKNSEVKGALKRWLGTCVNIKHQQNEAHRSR
Summary of the method: as §1

OR2T34 (Homo sapiens) = molecular target: T8, OR2T34 (Homo sapiens) (UniProt Q8NGX1)
T8 sequence (whole entry): T6 sequence (whole entry) with Y109H, T202M, M204T, A214T, H239R, P267R
Summary of the method: as §1

OR2T35 (Homo sapiens) = molecular target: T9, OR2T35 (Homo sapiens) (UniProt Q8NGX2)
T9 sequence (whole entry): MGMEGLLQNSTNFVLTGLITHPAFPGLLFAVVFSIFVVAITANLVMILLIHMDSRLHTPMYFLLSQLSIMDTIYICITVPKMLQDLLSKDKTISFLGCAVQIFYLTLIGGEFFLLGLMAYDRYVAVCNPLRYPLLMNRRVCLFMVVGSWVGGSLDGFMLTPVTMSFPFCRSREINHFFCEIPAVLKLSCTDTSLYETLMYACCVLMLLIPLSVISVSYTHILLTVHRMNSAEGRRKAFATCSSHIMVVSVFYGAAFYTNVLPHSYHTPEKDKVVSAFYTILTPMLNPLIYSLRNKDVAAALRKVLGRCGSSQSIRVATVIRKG
Summary of the method: as §1

OR2T4 (Homo sapiens) = molecular target: T10, OR2T4 (Homo sapiens) (UniProt Q8NH00)
T10 sequence (whole entry): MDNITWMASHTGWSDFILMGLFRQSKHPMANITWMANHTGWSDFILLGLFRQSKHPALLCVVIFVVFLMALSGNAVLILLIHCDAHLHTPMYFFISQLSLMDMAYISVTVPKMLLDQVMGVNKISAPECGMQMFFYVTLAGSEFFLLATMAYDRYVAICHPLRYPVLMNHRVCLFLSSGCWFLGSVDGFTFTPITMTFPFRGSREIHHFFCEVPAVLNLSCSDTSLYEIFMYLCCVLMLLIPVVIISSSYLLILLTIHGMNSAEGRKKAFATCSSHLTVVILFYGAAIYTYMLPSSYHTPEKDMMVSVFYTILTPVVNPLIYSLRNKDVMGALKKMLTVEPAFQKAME
Summary of the method: as §1

OR2T5 (Homo sapiens) = molecular target: T11, OR2T5 (Homo sapiens) (UniProt Q6IEZ7)
T11 sequence (whole entry): T5 sequence (whole entry) with R13K, Q24R
Summary of the method: as §1

OR2T6 (Homo sapiens) = molecular target: T12, OR2T6 (Homo sapiens) (UniProt Q8NHC8)
T12 sequence (whole entry): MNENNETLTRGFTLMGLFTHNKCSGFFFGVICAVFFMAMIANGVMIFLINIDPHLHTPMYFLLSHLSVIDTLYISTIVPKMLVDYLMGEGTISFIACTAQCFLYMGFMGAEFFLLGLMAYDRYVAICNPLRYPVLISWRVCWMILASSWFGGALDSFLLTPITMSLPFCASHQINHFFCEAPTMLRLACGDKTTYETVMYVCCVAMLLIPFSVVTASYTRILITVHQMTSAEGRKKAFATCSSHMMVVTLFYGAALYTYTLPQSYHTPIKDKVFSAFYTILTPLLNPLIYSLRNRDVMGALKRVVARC
Summary of the method: as §1

OR2T2 L104F L262Q = tested on: T13, OR2T2 L104F L262Q
T13 sequence (whole entry): T3 sequence (whole entry) with L104F, L262Q
Summary of the method: as §1

OR2T2 L104F = tested on: T14, OR2T2 L104F
T14 sequence (whole entry): T3 sequence (whole entry) with L104F
Summary of the method: as §1

OR2T2 Q313H = tested on: T15, OR2T2 Q313H
T15 sequence (whole entry): T3 sequence (whole entry) with Q313H
Summary of the method: as §1

OR2T3 L256F = tested on: T16, OR2T3 L256F
T16 sequence (whole entry): T6 sequence (whole entry) with L256F
Summary of the method: as §1

OR2T3 R298C = tested on: T17, OR2T3 R298C
T17 sequence (whole entry): T6 sequence (whole entry) with R298C
Summary of the method: as §1

OR2T3 Y109H = tested on: T18, OR2T3 Y109H
T18 sequence (whole entry): T6 sequence (whole entry) with Y109H
Summary of the method: as §1

OR2T5 K13R K41M G45E = tested on: T19, OR2T5 K13R K41M G45E
T19 sequence (whole entry): T5 sequence (whole entry) with Q24R, K41M, G45E
Summary of the method: as §1

OR2T5 K13R L134F = tested on: T20, OR2T5 K13R L134F
T20 sequence (whole entry): T5 sequence (whole entry) with Q24R, L134F
Summary of the method: as §1

Measured: odorant receptor agonist call

CCCCCC(=O)C(C)C(C)=O (stereo not given)
not listed: OR2T2 L104F L262Q | OR2T2 L104F | OR2T2 Q313H | OR2T3 L256F | OR2T3 R298C | OR2T3 Y109H | OR2T5 K13R K41M G45E | OR2T5 K13R L134F
inactive: all other assays above

CC(=O)OCc1ccccc1
inactive: OR2T34 (Homo sapiens)

CCCCC(S)C(C)CO (stereo not given)
not listed: OR2T2 L104F L262Q | OR2T2 L104F | OR2T2 Q313H | OR2T3 L256F | OR2T3 R298C | OR2T3 Y109H | OR2T5 K13R K41M G45E | OR2T5 K13R L134F
inactive: all other assays above

CC(=O)C=CC1=C(C)CCCC1(C)C
inactive: OR2T34 (Homo sapiens)

CC(CO)CS (stereo not given)
not listed: OR2T2 L104F L262Q | OR2T2 L104F | OR2T2 Q313H | OR2T3 L256F | OR2T3 R298C | OR2T3 Y109H | OR2T5 K13R K41M G45E | OR2T5 K13R L134F
inactive: all other assays above

CCC(=O)C=CC1C(C)=CCCC1(C)C (stereo not given)
inactive: OR2T34 (Homo sapiens)

COC1CC2CC1C1CC(C=O)CC21 (stereo not given)
inactive: OR2T34 (Homo sapiens)

CCC1OC(C)=C(O)C1=O (stereo not given)
inactive: all assays above

CC1CC(C)(c2ccccc2)CO1 (stereo not given)
inactive: OR2T34 (Homo sapiens)

COc1ccc(C)cc1
inactive: OR2T34 (Homo sapiens)

CCC1OC(=O)C(O)=C1C (stereo not given)
inactive: all assays above

Cc1cnc(C)c(C)n1
inactive: all assays above

CC(=O)c1c(C)c([N+](=O)[O-])c(C(C)(C)C)c([N+](=O)[O-])c1C
not listed: OR2T2 L104F L262Q | OR2T2 L104F | OR2T2 Q313H | OR2T3 L256F | OR2T3 R298C | OR2T3 Y109H | OR2T5 K13R K41M G45E | OR2T5 K13R L134F
inactive: all other assays above

CCC=C(C)C(O)CCCCC (stereo not given)
inactive: OR2T34 (Homo sapiens)

CCCCCC(S)C(C)CO (stereo not given)
not listed: OR2T2 L104F L262Q | OR2T2 L104F | OR2T2 Q313H | OR2T3 L256F | OR2T3 R298C | OR2T3 Y109H | OR2T5 K13R K41M G45E | OR2T5 K13R L134F
inactive: all other assays above

CC(C)=CCCC(C)CC=O (stereo not given)
inactive: OR2T34 (Homo sapiens)

CCC(S)C(C)CO (stereo not given)
not listed: OR2T2 L104F L262Q | OR2T2 L104F | OR2T2 Q313H | OR2T3 L256F | OR2T3 R298C | OR2T3 Y109H | OR2T5 K13R K41M G45E | OR2T5 K13R L134F
inactive: all other assays above
